Measurements published in ChEMBL document CHEMBL2046381, “Defining the mechanism of action and enzymatic selectivity of psammaplin A against its epigenetic targets” (J Med Chem, 2012).
Calls of active or inactive are those of the source. Unless noted, no cut-off for these calls is given here.

Legend:
[1] = target: T1, Protein deacetylase HDAC6 (Homo sapiens, UniProt Q9UBN7); assay: Inhibition of human recombinant HDAC6 using Boc-lys(Ac)-AMC as substrate preincubated for 20 mins with substrate measured after 60 mins by fluorescence analysis
T1 sequence (Q9UBN7 whole entry): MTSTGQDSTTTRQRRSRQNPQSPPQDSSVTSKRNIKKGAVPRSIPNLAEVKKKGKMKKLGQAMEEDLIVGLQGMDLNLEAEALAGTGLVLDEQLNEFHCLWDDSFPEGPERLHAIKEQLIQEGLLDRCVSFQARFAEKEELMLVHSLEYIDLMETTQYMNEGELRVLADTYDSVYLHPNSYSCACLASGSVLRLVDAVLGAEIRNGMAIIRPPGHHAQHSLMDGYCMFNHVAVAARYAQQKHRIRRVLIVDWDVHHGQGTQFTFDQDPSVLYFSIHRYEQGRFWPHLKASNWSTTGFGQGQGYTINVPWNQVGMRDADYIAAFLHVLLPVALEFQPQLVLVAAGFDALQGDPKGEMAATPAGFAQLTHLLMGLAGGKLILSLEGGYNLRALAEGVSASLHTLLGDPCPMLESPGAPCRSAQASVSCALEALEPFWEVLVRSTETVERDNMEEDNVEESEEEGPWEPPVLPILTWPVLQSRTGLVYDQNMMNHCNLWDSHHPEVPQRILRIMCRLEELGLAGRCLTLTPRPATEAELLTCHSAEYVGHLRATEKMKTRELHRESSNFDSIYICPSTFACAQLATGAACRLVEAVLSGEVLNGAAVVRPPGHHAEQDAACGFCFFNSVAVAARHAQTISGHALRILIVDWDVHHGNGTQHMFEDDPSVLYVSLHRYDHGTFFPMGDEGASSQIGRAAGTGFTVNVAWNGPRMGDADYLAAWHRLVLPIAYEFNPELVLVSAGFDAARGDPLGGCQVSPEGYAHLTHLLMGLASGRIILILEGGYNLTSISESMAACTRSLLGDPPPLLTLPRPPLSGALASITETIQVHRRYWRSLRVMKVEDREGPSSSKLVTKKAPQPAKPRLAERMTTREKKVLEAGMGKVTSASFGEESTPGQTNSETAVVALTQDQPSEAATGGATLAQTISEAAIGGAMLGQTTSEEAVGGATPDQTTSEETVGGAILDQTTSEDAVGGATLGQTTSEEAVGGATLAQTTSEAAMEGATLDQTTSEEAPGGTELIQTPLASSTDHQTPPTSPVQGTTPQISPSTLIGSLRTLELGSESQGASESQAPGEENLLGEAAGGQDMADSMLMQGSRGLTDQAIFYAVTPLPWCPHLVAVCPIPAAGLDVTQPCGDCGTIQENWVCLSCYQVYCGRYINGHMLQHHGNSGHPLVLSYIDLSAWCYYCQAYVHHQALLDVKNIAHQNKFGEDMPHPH

Histone deacetylase 1 [2] = target: T2, Histone deacetylase 1 (Homo sapiens, UniProt Q13547); assay: Inhibition of human recombinant HDAC1 using Boc-lys(Ac)-AMC as substrate preincubated for 20 mins with substrate measured after 60 mins by fluorescence analysis
T2 sequence (Q13547 whole entry): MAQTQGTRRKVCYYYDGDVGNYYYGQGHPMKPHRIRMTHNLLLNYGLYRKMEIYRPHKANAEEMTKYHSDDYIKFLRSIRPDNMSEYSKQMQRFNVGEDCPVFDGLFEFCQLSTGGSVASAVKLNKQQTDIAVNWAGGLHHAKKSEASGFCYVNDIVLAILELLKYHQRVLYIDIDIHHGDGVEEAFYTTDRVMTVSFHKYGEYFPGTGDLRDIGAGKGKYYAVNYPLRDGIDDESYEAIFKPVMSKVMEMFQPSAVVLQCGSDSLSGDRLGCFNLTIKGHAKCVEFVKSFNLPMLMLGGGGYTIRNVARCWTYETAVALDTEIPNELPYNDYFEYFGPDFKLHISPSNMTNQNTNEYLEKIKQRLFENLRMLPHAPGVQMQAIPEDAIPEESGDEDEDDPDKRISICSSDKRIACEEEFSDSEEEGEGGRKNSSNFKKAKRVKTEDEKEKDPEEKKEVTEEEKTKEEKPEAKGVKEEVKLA

[3] = target: T3, Histone deacetylase-like amidohydrolase (Alcaligenes sp. (strain DSM 11172) (Bordetella sp. (strain FB188))) (UniProt Q70I53); assay: Inhibition of Bordetella sp. (strain FB188) N-terminus His-tagged HDAH expressed in Escherichia coli BL21 (DE3) up to 100 uM; conditions: Alcaligenaceae bacterium FB188
T3 sequence (whole entry): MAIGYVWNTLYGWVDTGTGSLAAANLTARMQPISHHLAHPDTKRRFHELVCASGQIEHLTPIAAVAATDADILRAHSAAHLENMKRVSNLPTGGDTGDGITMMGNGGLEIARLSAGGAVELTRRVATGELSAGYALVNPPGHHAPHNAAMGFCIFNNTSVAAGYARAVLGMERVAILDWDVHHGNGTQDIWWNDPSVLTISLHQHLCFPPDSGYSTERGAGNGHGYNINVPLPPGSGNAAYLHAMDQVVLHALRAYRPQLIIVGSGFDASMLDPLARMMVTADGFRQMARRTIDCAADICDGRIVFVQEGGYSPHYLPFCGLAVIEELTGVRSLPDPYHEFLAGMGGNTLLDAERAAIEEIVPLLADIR
Summary of the method: (§1)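 Recombinant N-terminal His6-tagged HDAH from Bordetella strain FB188, expressed in E. coli BL21, purified on zinc-loaded His-Trap column, eluted with 500 mM imidazole, dialyzed into assay buffer (>98% pure by SDS-PAGE). Tested directly against compounds; thiols generated in situ from disulfides with TCEP.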

A549 = assay: Growth inhibition of human A549 cells after 96 hrs by sulphorhodamine B assay; format: functional; conditions: A549, 96 h
Summary of the method: (§2)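 SRB growth assay; MCF7 and WI38 seeded 4000 cells/well, A549 2000 cells/well, attached overnight, then exposed to freshly made drug solutions (0.1 to 50 μM) for 96 h. Fixed with cold 10% TCA, stained with 0.4% SRB; absorbance at 540 nm as percent of untreated control, IC50 from mean absorbance.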

MCF7 [4] = assay: Growth inhibition of human MCF7 cells after 96 hrs by sulphorhodamine B assay; format: functional; conditions: MCF7, 96 h; summary of the method: as §2
[5] = Growth inhibition of human WI38 cells after 96 hrs by sulphorhodamine B assay; format: cell-based; conditions: WI-38 cells; summary of the method: as §2
MCF7 [6] = assay: Inhibition of Class 1 histone deacetylase in human MCF7 cells assessed as up-regulation of p21 protein level at 0.5 uM after 24 hrs by Western blot analysis; format: cell-based
Summary of the method: (§3)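 MCF7 cells (5 × 10^6 per T75 flask) treated 24 h, harvested by trypsinization, lysed in RIPA on ice; 50 μg total protein resolved on 12% SDS-PAGE, transferred to nitrocellulose and probed for histone, acetylated histone, tubulin, acetylated tubulin, p21 and actin. Untreated cells as negative control.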

[7] = target: DNA (cytosine-5)-methyltransferase 1 (Homo sapiens, UniProt P26358); assay: Inhibition of full length N-terminal His6-tagged human DNMT1 at 120 uM after 1 hr by fluorescence analysis
Chain of DNA (cytosine-5)-methyltransferase 1 (P26358 whole entry): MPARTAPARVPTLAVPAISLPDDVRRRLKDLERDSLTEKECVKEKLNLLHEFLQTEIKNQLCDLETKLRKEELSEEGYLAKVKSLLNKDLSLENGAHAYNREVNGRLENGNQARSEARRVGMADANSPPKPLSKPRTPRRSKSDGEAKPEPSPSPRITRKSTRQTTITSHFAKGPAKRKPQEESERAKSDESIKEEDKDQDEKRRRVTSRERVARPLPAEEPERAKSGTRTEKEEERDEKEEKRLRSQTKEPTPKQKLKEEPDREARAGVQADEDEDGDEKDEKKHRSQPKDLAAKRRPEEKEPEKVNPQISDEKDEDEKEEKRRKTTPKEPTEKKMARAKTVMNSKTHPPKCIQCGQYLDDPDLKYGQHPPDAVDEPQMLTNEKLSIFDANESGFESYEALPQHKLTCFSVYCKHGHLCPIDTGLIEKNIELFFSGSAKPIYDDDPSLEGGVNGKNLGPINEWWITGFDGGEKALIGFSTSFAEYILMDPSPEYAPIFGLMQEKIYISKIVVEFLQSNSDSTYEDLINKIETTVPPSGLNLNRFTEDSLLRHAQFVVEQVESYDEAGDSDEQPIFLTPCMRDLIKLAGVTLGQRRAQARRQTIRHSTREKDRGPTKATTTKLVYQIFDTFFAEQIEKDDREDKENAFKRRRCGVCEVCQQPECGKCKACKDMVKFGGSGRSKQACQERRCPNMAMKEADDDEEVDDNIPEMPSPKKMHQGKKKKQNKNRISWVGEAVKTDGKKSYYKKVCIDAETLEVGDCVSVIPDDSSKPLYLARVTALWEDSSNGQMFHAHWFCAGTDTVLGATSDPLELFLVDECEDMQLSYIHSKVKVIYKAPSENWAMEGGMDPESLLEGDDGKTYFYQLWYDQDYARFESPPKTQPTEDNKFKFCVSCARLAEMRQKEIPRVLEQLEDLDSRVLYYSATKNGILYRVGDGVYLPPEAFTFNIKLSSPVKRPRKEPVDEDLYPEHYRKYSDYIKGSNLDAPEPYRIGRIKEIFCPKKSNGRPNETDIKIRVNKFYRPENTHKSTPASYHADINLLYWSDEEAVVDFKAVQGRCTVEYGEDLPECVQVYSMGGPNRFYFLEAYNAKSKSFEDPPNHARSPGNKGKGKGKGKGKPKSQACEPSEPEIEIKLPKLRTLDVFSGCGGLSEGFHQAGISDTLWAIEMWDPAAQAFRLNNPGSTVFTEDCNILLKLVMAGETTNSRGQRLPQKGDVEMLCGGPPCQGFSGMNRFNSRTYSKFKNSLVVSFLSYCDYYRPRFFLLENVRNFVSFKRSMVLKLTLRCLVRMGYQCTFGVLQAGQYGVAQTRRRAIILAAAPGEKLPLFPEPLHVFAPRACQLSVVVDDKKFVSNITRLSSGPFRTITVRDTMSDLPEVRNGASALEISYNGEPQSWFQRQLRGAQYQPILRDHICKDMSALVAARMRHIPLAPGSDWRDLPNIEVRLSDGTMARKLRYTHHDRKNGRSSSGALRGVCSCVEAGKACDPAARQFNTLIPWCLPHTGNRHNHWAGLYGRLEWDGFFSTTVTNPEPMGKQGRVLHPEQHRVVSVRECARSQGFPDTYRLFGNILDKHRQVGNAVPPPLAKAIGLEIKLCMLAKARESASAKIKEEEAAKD
Summary of the method: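 Baculovirus-expressed DNMT1 (80 nM final) with SAM (10 μM final) and hemimethylated hairpin oligo (125 nM final) in MOPS buffer pH 6.5 with 1 mM DTT, 1 h room temperature. Stopped with Gla1 plus 125 μM SAH, developed 7 h; fluorescence Ex 485/Em 520 nm. Thiols made in situ by TCEP reduction; no SAM as full-inhibition control.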

[8] = target: T4, Histone deacetylase-like amidohydrolase (Alcaligenes sp. (strain DSM 11172) (Bordetella sp. (strain FB188)), UniProt Q70I53); assay: Inhibition of Bordetella sp. (strain FB188) N-terminus His-tagged HDAH expressed in Escherichia coli BL21 (DE3); set-up: species or system Alcaligenaceae bacterium FB188; summary of the method: as §1
T4 sequence (Q70I53 whole entry): T3 sequence (whole entry)

Histone deacetylase 8 = target: T5, Histone deacetylase 8 (Homo sapiens, UniProt Q9BY41); assay: Inhibition of human recombinant HDAC8 using Boc-lys(Ac)-AMC as substrate preincubated for 20 mins with substrate measured after 60 mins by fluorescence analysis
T5 sequence (Q9BY41 whole entry): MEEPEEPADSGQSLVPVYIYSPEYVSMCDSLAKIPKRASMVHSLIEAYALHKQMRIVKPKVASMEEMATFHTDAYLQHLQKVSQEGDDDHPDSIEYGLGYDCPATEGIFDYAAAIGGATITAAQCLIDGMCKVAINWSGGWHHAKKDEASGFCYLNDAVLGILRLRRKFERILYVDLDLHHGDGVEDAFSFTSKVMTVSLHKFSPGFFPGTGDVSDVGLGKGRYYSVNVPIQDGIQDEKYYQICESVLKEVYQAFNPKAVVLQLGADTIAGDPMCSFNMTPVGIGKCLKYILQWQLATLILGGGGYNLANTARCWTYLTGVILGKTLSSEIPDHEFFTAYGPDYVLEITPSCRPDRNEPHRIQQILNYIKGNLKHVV

Histone deacetylase 1 [9] = target: T2, Histone deacetylase 1; assay: Inhibition of HDAC1 in human MCF7 cells assessed as up-regulation of acetylated histone H3 protein level at 1 uM after 24 hrs by Western blot analysis; format: cell-based; summary of the method: as §3
MCF7 [10] = assay: Inhibition of Class 1 histone deacetylase in human MCF7 cells assessed as up-regulation of p21 protein level at 1 uM after 24 hrs by Western blot analysis; format: cell-based; summary of the method: as §3
[11] = target: T6, Protein deacetylase HDAC6 (Homo sapiens) (UniProt Q9UBN7); assay: Inhibition of HDAC6 in human MCF7 cells assessed as change in tubulin acetylation level at 1 uM after 24 hrs by Western blot analysis; format: cell-based; summary of the method: as §3
T6 sequence (whole entry): T1 sequence (Q9UBN7 whole entry)

Bacteria [12] = assay: Inhibition of bacterial DNA cytosine-C5 methyltransferase, M.SssI at 50 uM
Summary of the method: (§4)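 One unit M.SssI with 1 μg bacteriophage λ DNA in NEBuffer2 (pH 7.9, 1 mM DTT) plus 160 μM SAM, ±inhibitor, 2 h at 37 °C; heat-inactivated 65 °C 20 min. Methylation read by BstUI digestion (10 units, 1 h 60 °C) and 1.5% agarose gel electrophoresis; run four times with positive and negative controls.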

Bacteria [13] = assay: Inhibition of bacterial DNA cytosine-C5 methyltransferase, M.SssI at 5 uM; summary of the method: as §4

In the case of `O=C(Cc1ccc(O)c(Br)c1)C(=O)NCCS`, the IC50 [1] is reported as 1 µM, the IC50 (Histone deacetylase 1 [2]) is reported as 0.4 µM and the inhibition [3] is reported as “inactive”. The GI50 (A549) was 43 µM, the GI50 (MCF7 [4]) was 35.4 µM and the GI50 at 96 h [5] was 42.6 µM.
With `CC(/C=C/C(=O)NO)=C\[C@@H](C)C(=O)c1ccc(N(C)C)cc1` the inhibition (MCF7 [6]) was “Active”.
In the case of `O=C(Cc1ccc(O)c(Br)c1)C(=O)NCCSSCCNC(=O)C(=O)Cc1ccc(O)c(Br)c1`, the IC50 [1] is reported as 9 µM, the IC50 (Histone deacetylase 1 [2]) is reported as 5 µM and the inhibition [3] is reported as “inactive”. For the same compound, the GI50 (A549) was 15.2 µM, the GI50 (MCF7 [4]) was 13.1 µM and the GI50 at 96 h [5] was 33.1 µM.
For `O=C(NCCS)/C(Cc1ccc(F)c(Br)c1)=N/O`, the IC50 [1] was 0.64 µM, the IC50 (Histone deacetylase 1 [2]) was 0.001 µM and the inhibition [3] was “inactive”. The inhibition [7] was “inactive”, the GI50 (A549) was 6.24 µM and the GI50 (MCF7 [4]) was 2.87 µM. It also gave a GI50 at 96 h [5] of 7.72 µM.
In the case of `CO/N=C(\Cc1ccc(O)c(Br)c1)C(=O)NCCSSCCNC(=O)/C(Cc1ccc(O)c(Br)c1)=N/OC`, the IC50 [1] is reported as 9.5 µM, the IC50 (Histone deacetylase 1 [2]) is reported as 0.38 µM and the inhibition [3] is reported as “inactive”. The GI50 (A549) was 49.5 µM and the GI50 at 96 h [5] was over 50 µM.
In the case of `O=C(CCNC(=O)/C(Cc1ccc(O)c(Br)c1)=N/O)NO`, the IC50 [1] is reported as 0.19 µM, the IC50 (Histone deacetylase 1 [2]) is reported as 0.002 µM and the inhibition [3] is reported as “Active”. For the same compound, the IC50 [8] was 0.31 µM, the IC50 (Histone deacetylase 8) was 1.5 µM and the GI50 (A549) was 1.59 µM. For the same compound, the GI50 (MCF7 [4]) was 1.13 µM, the GI50 at 96 h [5] was 7.86 µM and the inhibition (Histone deacetylase 1 [9]) was “Active”. The inhibition (MCF7 [10]) was “Active” and the inhibition [11] was “inactive”.
In the case of `CSCCNC(=O)/C(Cc1ccc(O)c(Br)c1)=N/O`, the IC50 [1] is reported as over 50 µM, the IC50 (Histone deacetylase 1 [2]) is reported as 7.7 µM and the inhibition [3] is reported as “inactive”. The GI50 (A549) was over 50 µM, the GI50 (MCF7 [4]) was over 50 µM and the GI50 at 96 h [5] was over 50 µM.
`O=C(O)CCP(CCC(=O)O)CCC(=O)O` gave an IC50 [1] of over 25 µM, an IC50 (Histone deacetylase 1 [2]) of over 25 µM and a GI50 (A549) of over 50 µM. It also gave a GI50 (MCF7 [4]) of over 50 µM and a GI50 at 96 h [5] of over 50 µM.
In the case of `O=C(NCCS)/C(Cc1ccc(O)c(Br)c1)=N/O`, the IC50 (Histone deacetylase 1 [2]) is reported as 0.0009 µM, the inhibition [3] is reported as “inactive” and the IC50 [8] is reported as 30.2 µM. The IC50 (Histone deacetylase 8) was 1.3 µM, the inhibition [7] was “inactive” and the GI50 (A549) was 2.53 µM. For the same compound, the GI50 (MCF7 [4]) was 2.35 µM, the GI50 at 96 h [5] was 3.4 µM and the inhibition (Bacteria [12]) was “Active”. The inhibition (Bacteria [13]) was “Active”.
With `CO/N=C(\Cc1ccc(O)c(Br)c1)C(=O)NCCS` the IC50 [1] was 0.22 µM, the IC50 (Histone deacetylase 1 [2]) was 0.027 µM and the inhibition [3] was “inactive”. The inhibition [7] was “inactive”, the GI50 (A549) was 10.6 µM and the GI50 (MCF7 [4]) was 19.3 µM. It also gave a GI50 at 96 h [5] of 24.2 µM.
